Screening results: PubChem, The Scripps Research Institute Molecular Screening Center
CHO parental Ca – ATP-evoked calcium signal inhibitors, parental CHO, primary screen, counter-screen for OX1R antagonist project, cell-based, fluorescence, Fluo-8 calcium dye; parental CHO-K1, ATP-induced calcium, Fluo-8 fluorescence; inhibition, % at 5.6 µM; 330,000 compounds, 0.63% hits;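 active means inhibition above that plate's mean sample inhibition plus 3 SD, cut at about 26% in these data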
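test system = CHO parental line | reagent = ATP stimulus | measured by = intracellular calcium via Fluo-8 no-wash fluorescent dye | control set = ATP and no-ATP DMSO wells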
GPR7 antagonist – GPR7 receptor antagonists, primary screen, cell-based, fluorescence, single concentration | AID 1861, 2009 | inhibition, % at 4.4 µM | GPR7-expressing cells, fluorescence antagonist assay | 290,000 compounds, 1.1% hits | Neuropeptides B/W receptor type 1 (Homo sapiens), P48145; in the data active means inhibition above about 16%, passing the limit was not always enough;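 further: cells stimulated with the agonist NPW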
OX1R antag-1 – OX1R (HCRTR1) antagonists, primary screen, fluorescence, CHO/OX1R cells, Fluo-8 calcium, orexin A; inhibition, % at 5 µM; 330,000 compounds, 0.43% hits; Orexin/Hypocretin receptor type 1 (Homo sapiens), O43613; Fluo-8 calcium fluorescence;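 active means inhibition above its plate's threshold, mean inhibition of all tested compounds on the plate plus 3 SD, cut at about 37% in these data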
GalR3 antagonist – GalR3 antagonists in HEK293 cells, primary screen, cell-based, fluorescence readout; Galanin receptor type 3 (Homo sapiens), O60755; inhibition, % at 3 µM; HEK293 GalR3-CNG cAMP membrane potential fluorescence; galR3 body fused to GalR1 C-terminus; 360,000 compounds, 0.44% hits;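 active means inhibition above the screen-wide average plus 3 SD, cut at about 13% in these data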;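 further: forskolin and galanin both at EC90 stimulate the cells; cAMP rise reported by CNG channel membrane potential dye signal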
Target sequence (O60755 1-299 limits assumed): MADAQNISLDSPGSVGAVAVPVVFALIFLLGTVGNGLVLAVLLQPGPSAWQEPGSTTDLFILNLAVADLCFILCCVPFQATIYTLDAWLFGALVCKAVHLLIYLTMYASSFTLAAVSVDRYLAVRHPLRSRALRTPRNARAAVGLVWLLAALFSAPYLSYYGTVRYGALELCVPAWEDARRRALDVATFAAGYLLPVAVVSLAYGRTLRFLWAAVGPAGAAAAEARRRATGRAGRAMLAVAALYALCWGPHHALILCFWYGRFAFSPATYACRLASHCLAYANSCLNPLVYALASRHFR
OX1R antag-2 – antagonists of human orexin 1 receptor (OX1R) | OX1R-expressing cells, FRET antagonist read-out | inhibition, % at 6.6 µM | 330,000 compounds, 1.8% hits | AID 485270, 2010; in the data active means inhibition mostly above about 38%, no sharp cut-off; inactive means mostly below about 40%
OX1R HTRF confirm – OX1R (HCRTR1) antagonists, confirmation, cell-based, HTRF; AID 492964, 2010; 1,800 compounds, 49% hits; inhibition, % at 6.6 µM; shares compounds with OX1R antag-2; OX1R-expressing cells, HTRF antagonist assay; in the data active means inhibition above about 55%;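 further: CHO cells expressing OX1R stimulated with orexin A at about EC80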
CHO-K1 HTRF – signal inhibition in parental CHO-K1 cells, counter-screen for OX1R antagonist project, cell-based, HTRF | shares compounds with OX1R antag-2 | HTRF counterscreen | inhibition, % at 6.6 µM | 1,800 compounds, 48% hits | AID 493232, 2011; in the data active means inhibition above about 17%
Of the large screens only hits and unclear results are named; the others gave an inactive call (follow-up assays come after a bar, where shown). This is a sample that favours compounds with a hit; in the whole collection about 3.1% have one here.

O=C(NCCC1=CCCCC1)c1ccc(=O)oc1	none
O=[N+]([O-])c1ccc2nonc2c1Nc1cccc(F)c1	none
O=C(N/N=C/c1cccc([N+](=O)[O-])c1)c1ccc2nc[nH]c2c1	none
Cc1ccc(S(=O)(=O)Nc2ccc3nc(C)sc3c2)cc1	none (no result: GalR3 antagonist)
COC(=O)/C=C1\SC(=Nc2ccc(Cl)c(Cl)c2)NC1=O	none
Cc1nn2c3ccccc3nc2c2ccccc12	OX1R antag-2 87.7 | OX1R HTRF confirm 82.8 | CHO-K1 HTRF inactive
CN(CC(=O)Nc1ccc(F)cc1)C(=O)c1cccc(S(=O)(=O)N2CCN(c3ccccc3)CC2)c1	none
CN1c2ccccc2C(O)=C(C(=S)Nc2ccc(F)c(Cl)c2)S1(=O)=O	OX1R antag-2 81.8 | OX1R HTRF confirm inactive | CHO-K1 HTRF inactive
CCS(=O)(=O)c1ccc(Sc2nncn2C)c([N+](=O)[O-])c1	OX1R antag-2 96.4 | OX1R HTRF confirm inactive | CHO-K1 HTRF 50.9
CN1CCN(C(=O)c2ccc(CSc3ccc(Cl)cc3)cc2)CC1	none
CCOC(=O)c1c(C)n(C)c2ccc(OC)c(NC(=O)CN3CCC(C(=O)OCC)CC3)c12	none
Cc1ccc(NC(=O)C2CCN(S(=O)(=O)c3ccc4c(c3)NC(=O)C(C)S4)CC2)c(Cl)c1 (centres undefined)	none
O=[N+]([O-])c1cccc(COc2ncnc3cc([N+](=O)[O-])ccc23)c1	OX1R antag-2 91.4 | OX1R HTRF confirm inactive | CHO-K1 HTRF 48.5
CCn1nc(C(=O)OCC(=O)N(CCC#N)c2ccccc2)c2ccccc2c1=O	none (no result: GPR7 antagonist)
O=C(Nc1ccc(O)c(-c2nc3ccccc3s2)c1)C1=COCCO1	OX1R antag-2 87.9 | OX1R HTRF confirm inactive | CHO-K1 HTRF inactive
Cn1ccnc1C(=O)c1cccc([N+](=O)[O-])c1	none
Cc1c(NS(=O)(=O)c2cccc(C(=O)OCC(=O)c3ccc(Cl)cc3)c2)c(=O)n(-c2ccccc2)n1C	none (no result: CHO parental Ca, GPR7 antagonist, OX1R antag-1, OX1R antag-2)
Cc1c(Nc2ccc3nonc3c2[N+](=O)[O-])c(=O)n(-c2ccccc2)n1C	OX1R antag-2 195 | OX1R HTRF confirm inactive | CHO-K1 HTRF 87
CC(=O)c1c(C)n([O-])c2cc(F)c(F)cc2[n+]1=O	OX1R antag-2 81.0 | OX1R HTRF confirm 67.4 | CHO-K1 HTRF 54.4
O=C1NC2(Nc3ccccc31)C(=O)Nc1ccccc12 (centres undefined)	OX1R antag-2 80.1 | OX1R HTRF confirm inactive | CHO-K1 HTRF inactive
CC(=O)Nc1ccc(NC(=O)C(Cc2ccccc2)NC(=O)C2CCCCC2)cc1 (centres undefined)	none
O=Nc1c2nc3ccccc3n(O)c-2c2ccccc12	OX1R antag-2 90.7 | OX1R HTRF confirm inactive | CHO-K1 HTRF 48.9
N#CC(C#N)=c1ccc2c(c1)NC1(CCCCC1)N=2	OX1R antag-2 191.3 | OX1R HTRF confirm inactive | CHO-K1 HTRF 58.2
Cc1noc(/C=C/c2cccnc2)c1[N+](=O)[O-]	OX1R antag-2 79.3 | OX1R HTRF confirm 68.1 | CHO-K1 HTRF 83.6
CC(=O)O[C@]1(C(C)=O)CC[C@H]2[C@@H]3C=CC4=CC(=O)C=C[C@]4(C)[C@H]3CC[C@@]21C	none
CCN(CC)c1ccc(C=Nc2cccc(S(=O)(=O)N3CCOCC3)c2)c(O)c1	none (no result: GPR7 antagonist)
COc1ccccc1CNC(=O)c1ccccc1NC(=O)C1=C(C)OCCS1	none
COc1ccc2[nH]c3c(N4CC(C)OC(C)C4)ncnc3c2c1 (centres undefined)	none
O=c1cc[nH]c2ccc([N+](=O)[O-])cc12	OX1R antag-2 122.1 | OX1R HTRF confirm inactive | CHO-K1 HTRF 60.7
COc1cccc2oc3ccc(C#Cc4ccccn4)cc3c(=O)c12	OX1R antag-2 84.6 | OX1R HTRF confirm 91.2 | CHO-K1 HTRF inactive
O=C(N/N=C/c1ccccn1)c1ccc([N+](=O)[O-])cc1	OX1R antag-2 82.8 | OX1R HTRF confirm inactive | CHO-K1 HTRF 42.3
